Usually IC50 stands for the concentration needed to halve the response being measured. Broadly, the Kd is the concentration at which binding is half-saturated.

We go through eleven molecules from ChEMBL document CHEMBL2321692, “De novo fragment design: a medicinal chemistry approach to fragment-based lead generation” (J Med Chem, 2013).

The subject of one assay is Hepatitis C virus. As to the kind of experiment: Inhibition of HCV NS5B570n-Con1 expressed in Escherichia coli assessed as radiolabeled nucleotide monophosphate incorporation into acid-insoluble RNA products after 2 hrs by scintillation counting analysis. Conditions: Con1, 2 h. More on the design: species or system Hepacivirus hominis. Put shortly: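 IC₅₀ in the NS5B polymerase enzyme assay using genotype 1b NS5B, Con1 strain.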

Assay [1] in a line: Inhibition of HCV NS5B570n-BK expressed in Escherichia coli assessed as radiolabeled nucleotide monophosphate incorporation into acid-insoluble RNA products after 2 hrs by scintillation counting analysis. More on the design: species or system Hepatitis C virus (isolate BK).
Assay [2] is described as follows: Binding affinity to HCV NS5B570n-BK expressed in Escherichia coli by surface plasma resonance assay. The class given is cell-free, Hepatitis C virus (isolate BK). Put shortly:
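Kinetic dissociation constant (K_D) measured against genotype 1b NS5B polymerase, BK strain, by surface plasmon resonance.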

`O=C1CNC(=O)N1Cc1ccccc1`: the IC50 with Hepatitis C virus is above 1000 µM.
For `c1ccc(NNc2ncnc3[nH]ncc23)cc1`, in assay [1], the half-inhibitory concentration (IC50) was determined as 130 µM. This molecule showed a Kd in assay [2] of 78 µM.
Turning to `O=C1CNC(=O)N1Cc1ccc(Cl)c(Cl)c1`, the IC50 in the assay on Hepatitis C virus was above 1000 µM.
For `CC(C)(C)c1ccc(CN2C(=O)CNC2=O)cc1`, the Kd in assay [2] worked out at 400 µM. Also, the concentration for half-maximal inhibition (IC50) with Hepatitis C virus amounted to 364 µM.
The matching figures for `CC1NC(=O)N(Cc2ccc(C(C)(C)C)cc2)C1=O` (configuration not stated): 144 µM and 220 µM.
The matching figures for `CCC1NC(=O)N(Cc2ccc(C(C)(C)C)cc2)C1=O` (configuration not stated): 93 µM and 108 µM.
The matching figures for `CC(C)C1NC(=O)N(Cc2ccc(C(C)(C)C)cc2)C1=O` (configuration not stated): 18 µM and 21 µM.
Consider `CC(C)(C)c1ccc(Cc2ccc[nH]c2=O)cc1`, for which the IC50 in the assay on Hepatitis C virus was found to be 431 µM.
Same read-out and setting: the figure for `Cc1ccccc1Oc1cccc(-c2ccc[nH]c2=O)c1` is 80 µM.
Molecule `CC(C)(C)c1cccc(-c2ccc[nH]c2=O)c1` returned a Kd in assay [2] of 5.8 µM. Further, in the assay on Hepatitis C virus, the IC50 was 4 µM.
Turning to `COc1ccc(-c2ccc[nH]c2=O)cc1C(C)(C)C`, the Kd in assay [2] amounted to 0.57 µM.
